≈ marks a conversion by molar mass, not a printed value.
Experiments:
Clostridioides difficile = assay: Antibacterial activity against Clostridium difficile 630 ATCC BAA-1382 by broth microdilution assay; type: functional
Procedure, shortened: (§1)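 Broth microdilution run essentially per an earlier report. MIC taken as the lowest concentration with no visible growth. Replicates typically agreed within one 2-fold dilution. The median MIC is reported, with a range where the median fell between two tested concentrations.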

Giardia intestinalis = assay: Antiparasitic activity against Giardia lamblia WB trophozoites after 24 to 48 hrs by CellTiter-Glo luminescent cell viability assay; conditions: Giardia duodenalis
[1] = test system: Mycobacterium tuberculosis; assay: Antibacterial activity against non-replicating Mycobacterium tuberculosis H37Rv after 5 days under hypoxic condition by resazurin dye-based fluorescence assay; type: functional; conditions: 120 h
Procedure, shortened: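 Same H37Rv inoculum (OD600 0.001, ~2 x 10^4 CFU/mL) in 7H9S with serially diluted compound. Plates held 5 days at 0.1% oxygen, then resazurin plus Tween-80 added.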

Entamoeba histolytica = assay: Antiparasitic activity against Entamoeba histolytica HM-1:IMSS trophozoites after 24 to 48 hrs by CellTiter-Glo luminescent cell viability assay; type: functional, organism-based
Procedure, shortened: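 Axenic trophozoites were kept in TYI-S-33 with penicillin (100 U/mL) and streptomycin (100 µg/mL) and harvested in log phase. 5000 parasites per well were exposed to a final 8-point two-fold series of 0.39–50 µM, from 10 mM DMSO stocks. Plates were incubated 24–48 h at 37 °C under anaerobic conditions. ATP luminescence viability was read in triplicate. Percent inhibition is given at the highest concentration tested.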

[2] = test system: Trypanosoma brucei brucei; assay: Antiparasitic activity against bloodstream form of Trypanosoma brucei brucei strain 427 after 48 hrs by resazurin dye-based assay; type: functional, organism-based; conditions: strain 427, 48 h
[3] = test system: Mycobacterium tuberculosis; assay: Antibacterial activity against Mycobacterium tuberculosis H37Rv after 5 days under normoxic condition by resazurin dye-based fluorescence assay; type: functional, organism-based
Procedure, shortened: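 H37Rv grown in 7H9/ADC/glycerol/Tyloxapol to mid-exponential phase, diluted to OD600 0.001 (~2 x 10^4 CFU/mL) in 7H9S with serially diluted compound. Incubated 5 days at 37 °C, then resazurin and Tween-80 added. Fluorescence (ex 530/em 590 nm) read after 24 h, normalised to no-drug and no-bacteria wells.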

Escherichia coli = assay: Antibacterial activity against Escherichia coli ATCC 25922 by broth microdilution assay; type: functional; procedure, shortened: as §1
Staphylococcus aureus = assay: Antibacterial activity against methicillin-resistant Staphylococcus aureus ATCC […] by broth microdilution assay; type: functional
Candida albicans = assay: Antifungal activity against Candida albicans ATCC 90028 by broth microdilution assay; type: functional; procedure, shortened: as §1
Pseudomonas aeruginosa = assay: Antibacterial activity against Pseudomonas aeruginosa ATCC 27853 by broth microdilution assay; type: functional; procedure, shortened: as §1
Klebsiella pneumoniae = assay: Antibacterial activity against Klebsiella pneumoniae 700603 by broth microdilution assay; type: functional; procedure, shortened: as §1
Acinetobacter baumannii = assay: Antibacterial activity against Acinetobacter baumannii ATCC 19606 by broth microdilution assay; type: functional; conditions: ATCC 19606 = CIP 70.34 = JCM 6841; procedure, shortened: as §1
Cryptococcus neoformans = assay: Antifungal activity against Cryptococcus neoformans H99 ATCC […] broth microdilution assay; type: functional; conditions: var. grubii H99 ATCC 208821; procedure, shortened: as §1
HEK293 = assay: Cytotoxicity against HEK293 cells after 24 hrs by resazurin dye-based fluorescence assay; type: cell-based; conditions: human, hek293, 24 h
Procedure, shortened: (§2)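 HEK293 (3000/well) and HepG2 (5000/well) were grown 24 h in DMEM with 10% FBS at 37 °C, 5% CO2. Cells were then exposed 24 h to a dilution series up to 100 µM (0.5% DMSO). 5 µM resazurin was added for 2 h, read at ex 560/em 590. 1% Triton X-100 served as lysis control. CC50 was derived from the curves.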

HepG2 = assay: Cytotoxicity against human HepG2 cells after 24 hrs by resazurin dye-based fluorescence assay; type: cell-based; conditions: hepg2, 24 h; procedure, shortened: as §2

SMILES | MIC (Clostridioides difficile) [µg/mL] | IC50 (Giardia intestinalis) [µM] | MIC [1] [µg/mL] | IC50 (Entamoeba histolytica; read-out: IC50) [µM] | IC50 ([2]; read-out: IC50) [µM] | IC50 ([2]; read-out: pIC50 (converted)) [µM] | IC50 (Giardia intestinalis; read-out: pIC50 (converted)) [µM] | MIC [3] [µg/mL] | IC50 (Entamoeba histolytica; read-out: pIC50 (converted)) [µM] | MIC (Escherichia coli) [µg/mL] | MIC (Staphylococcus aureus) [µg/mL] | MIC (Candida albicans) [µg/mL] | MIC (Pseudomonas aeruginosa) [µg/mL] | MIC (Klebsiella pneumoniae) [µg/mL] | MIC (Acinetobacter baumannii) [µg/mL] | MIC (Cryptococcus neoformans) [µg/mL] | CC50 (HEK293) [µM] | CC50 (HepG2) [µM]
CNC(=O)c1nc([N+](=O)[O-])cn1Cc1ccc(OC(F)(F)F)cc1 | 16 to 64 (≈ 46.5 to 186 µM) | 2.7 to 7.5 | > 32 | 10 to 45 | – | – | – | – | – | – | – | – | – | – | – | – | – | –
Cc1ccc(Cn2cc([N+](=O)[O-])nc2C(N)=O)cc1 | > 64 | 4.1 to 50 | > 32 | > 25 | – | – | – | – | – | – | – | – | – | – | – | – | – | –
O=C(NCc1cccc(OC(F)(F)F)c1)c1ncc([N+](=O)[O-])[nH]1 | 4 to 16 (≈ 12.1 to 48.5 µM) | 0.2 to 0.5 | > 32 | 2.2 to 4.5 | – | – | – | – | – | – | – | – | – | – | – | – | – | –
Cc1cn2cc([N+](=O)[O-])nc2c(OCc2ccccc2OC(F)(F)F)n1 | – | 5.7 | > 32 | > 50 | 1.2 | 1.26 | 6.31 | >32 | > 50.1 | – | – | – | – | – | – | – | – | –
CC(=O)OCCn1ccn2cc([N+](=O)[O-])nc2c1=O | – | – | – | – | – | – | – | – | – | > 32 | > 32 | > 32 | > 32 | > 32 | > 32 | > 32 | – | –
Cc1c(C)n2cc([N+](=O)[O-])nc2c(=O)n1Cc1ccccc1OC(F)(F)F | – | 5.3 | > 32 | 18 | 0.78 | 0.794 | 5.01 | >32 | 20 | – | – | – | – | – | – | – | – | –
CC(=O)OCCOc1nc(-c2ccccc2)cn2cc([N+](=O)[O-])nc12 | – | 1.9 | > 32 | > 50 | 1.5 | 1.58 | 2 | – | > 50.1 | – | – | – | – | – | – | – | – | –
Cc1c(C)n2cc([N+](=O)[O-])nc2c(=O)n1Cc1cccc(OC(F)(F)F)c1 | – | 1.7 | 16 to 32 (≈ 41.9 to 83.7 µM) | 15 | 0.4 | 0.398 | 1.58 | 1 (≈ 2.62 µM) | 15.8 | – | – | – | – | – | – | – | 50.6 to 74.5 | 26 to 80
NC(=O)c1nc([N+](=O)[O-])cn1Cc1ccc(F)cc1 | > 64 | 4.1 to 50 | > 32 | > 25 | – | – | – | – | – | – | – | – | – | – | – | – | – | –
Cc1nc(OCc2cccc(OC(F)(F)F)c2)c2nc([N+](=O)[O-])cn2c1C | – | 3.9 | > 32 | 27 | 1.4 | 1.26 | 3.98 | >32 | 25.1 | – | – | – | – | – | – | – | – | –
O=c1c2nc([N+](=O)[O-])cn2ccn1Cc1ccccc1 | > 64 | – | – | – | – | – | – | – | – | – | – | – | – | – | – | – | – | –
O=c1c2nc([N+](=O)[O-])cn2ccn1C1CCCCC1 | – | 5.2 | > 32 | – | 1.4 | 1.26 | 5.01 | >32 | – | > 32 | > 32 | > 32 | > 32 | > 32 | > 32 | > 32 | – | –
O=c1c2nc([N+](=O)[O-])cn2ccn1CCN1CCOCC1 | – | – | > 32 | – | – | – | – | >32 | – | > 32 | > 32 | > 32 | > 32 | > 32 | > 32 | > 32 | > 100 | > 100
Cc1ccc(COc2nc(C)cn3cc([N+](=O)[O-])nc23)cc1 | – | 5.7 | – | 30 | – | – | 6.31 | – | 31.6 | – | – | – | – | – | – | – | – | –
Cc1nc(OCc2ccccc2OC(F)(F)F)c2nc([N+](=O)[O-])cn2c1C | – | > 50 | > 32 | > 50 | 1.9 | 2 | > 50.1 | >32 | > 50.1 | – | – | – | – | – | – | – | – | –
Cc1[nH]c(=O)c2nc([N+](=O)[O-])cn2c1C | – | 50 | > 32 | > 50 | 2.6 | 2.51 | 50.1 | >32 | > 50.1 | – | – | – | – | – | – | – | – | –
Cc1ccc(Cn2c(C)cn3cc([N+](=O)[O-])nc3c2=O)cc1 | – | 4.4 | > 32 | 10 | 0.56 | 0.501 | 3.98 | >32 | 10 | – | – | – | – | – | – | – | – | –
Cc1cn2cc([N+](=O)[O-])nc2c(=O)[nH]1 | – | 50 | > 32 | > 50 | 3.6 | 3.98 | 50.1 | >32 | > 50.1 | – | – | – | – | – | – | – | – | –

Source: ChEMBL document CHEMBL4382237, “Design, Synthesis, and Biological Evaluation of 2-Nitroimidazopyrazin-one/-es with Antitubercular and Antiparasitic Activity” (J Med Chem, 2018)
